The list is not random: actives were taken first. Their share in the collection is about 3%.
HTR1E agonist: agonists of human 5-HT1E serotonin receptor; P28566; CHO 5-HT1E Ga15 NFAT-bla reporter, FRET; 0% DMSO wells, 100% control agonist wells; 65,000 tested, 0.69% active; activation, % at 6 µM;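 active means activation above a set limit, the screen-wide mean activation plus 3 SD, cut at about 8.5% in these data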;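 further: 100% = positive control agonist at 1 µM giving full maximal response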
S1P1 ag-PAM: S1P1 (human) agonism or agonism potentiation. P21453. activation, % at 9.5 µM. S1P1 CRE-bla cells, forskolin, beta-lactamase FRET, potentiator mode; S1P1 agonist co-added at EC20, 2 nM; 100% = saturating reference agonist, 0% = basal. AID 449. 56,000 tested, 0.57% active;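 active means activation above a cutoff set at the mean activation of all tested compounds plus 3 SD, cut at about 54% in these data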;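 further: forskolin at 4 µM as EC80 and the EC20 agonist is SEW2871; 100% = SEW2871 at its EC100 plus forskolin at EC80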
Target sequence (P21453 whole entry, looked up): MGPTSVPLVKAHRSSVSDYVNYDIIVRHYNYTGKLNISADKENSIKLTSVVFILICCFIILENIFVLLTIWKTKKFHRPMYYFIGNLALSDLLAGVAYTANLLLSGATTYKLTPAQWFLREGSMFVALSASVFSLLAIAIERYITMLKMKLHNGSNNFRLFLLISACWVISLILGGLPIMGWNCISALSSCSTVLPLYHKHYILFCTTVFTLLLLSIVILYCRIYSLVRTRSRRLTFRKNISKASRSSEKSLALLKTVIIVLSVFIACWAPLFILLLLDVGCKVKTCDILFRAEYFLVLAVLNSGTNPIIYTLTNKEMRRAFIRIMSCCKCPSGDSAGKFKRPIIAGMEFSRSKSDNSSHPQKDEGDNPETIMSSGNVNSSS
HTR1A agonist: activates the human 5-HT1a serotonin receptor; activation, % at 10 µM; AID 567; 65,000 tested, 0.56% active; CHO 5-HT1a Ga15 NFAT-bla reporter, FRET ratio; 0% basal, 100% maximal reference agonist;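 active means activation above the screen-wide mean activation plus 3 SD, cut at about 19% in these data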;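 further: 0% = DMSO wells and 100% = 5-CT at EC100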
S1P3 agonist: activates the human S1P3 receptor. Q99500. S1P3 NFAT-BLA reporter cells, agonism, FRET ratio; relative to 1 µM S1P, basal subtracted. activation, % at 4.5 µM. 60,000 tested, 0.1% active. AID 373;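 active means activation above the screen-wide mean plus 3 SD, cut at about 4.5% in these data, passing the limit was not always enough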
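Assay system: CHO cells stably expressing human S1P3, Gα16 and NFAT-β-lactamase reporter. Timing: overnight plating, 4 h compound 37 °C, 2 h substrate RT. Signal: β-lactamase FRET emission ratio 460/535 nm. Measure: percent activation versus median 1 µM S1P response, basal-subtracted, per plate. Repeats: primary screen single test, confirmation screen in triplicate.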
5-HT1A blocker: antagonists of human 5-HT1a serotonin receptor; P08908; CHO 5-HT1a Ga15 NFAT-bla reporter, antagonist mode; inhibition, % at 10 µM; 62,000 tested, 0.68% active; AID 612;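 active means inhibition above the mean of all tested compounds plus 3 SD, cut at about 43% in these data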;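 further: receptor stimulated by 5-CT agonist at 100 nM near EC80; beta-lactamase reporter measured by ratiometric fluorescence of a cleavable substrate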
5HT1E antag: antagonists of human 5-HT1E serotonin receptor; 65,000 tested, 0.99% active; inhibition, % at 6 µM; CHO 5-HT1E Ga15 NFAT-bla reporter, FRET, antagonist; AID 571;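 active means inhibition above a set limit, the mean inhibition across every tested compound plus 3 SD, cut at about 29% in these data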;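 further: signal is the 460 over 535 nm emission ratio of beta-lactamase substrate; 0% = agonist plus DMSO wells and 100% = wells without agonist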
Numbers without * were called inactive; . = no result given.

SMILES	HTR1E agonist	S1P1 ag-PAM	HTR1A agonist	S1P3 agonist	5-HT1A blocker	5HT1E antag
CCn1c(SCC(=O)c2cc(C)n(-c3ccc(C(=O)OC)cc3)c2C)nnc1-c1cccnc1	1	-8	2	0	-4	-7
COc1ccc2c(c1)OCC1=C2CCC2(C)C(=O)CC=C12 (centres undefined)	0	.	-1	-1	3	-3
O=S(=O)(c1ccc2oc3ccc(S(=O)(=O)N4CCCC4)cc3c2c1)N1CCCC1	0	-5	-2	0	-6	-6
CCOc1ccccc1N1CCN(Cc2ccc(OC)c(OC)c2)CC1	20*	-1	-2	-1	57*	-3
CCN(CC)CCCN1C(=O)C(O)=C(C(=O)c2ccco2)C1c1ccc(C)o1 (centres undefined)	1	.	0	.	2	4
COCCCn1c(=N)c(C(=O)NCC2CCCO2)cc2c(=O)n3ccccc3nc21 (centres undefined)	6	-25	21*	2	-19	-3
Cn1c(NC(=O)C2CC2)cc(=O)n(C)c1=O	1	-14	-3	-2	-5	2
CC1(C)CC(=O)C=C(Nc2ccccn2)C1	1	4	-4	-1	-8	-2
Nc1c(C(=O)OCC2CCCO2)c2nc3ccccc3nc2n1C1CCCC1 (centres undefined)	2	-5	3	-1	39	12
COc1ccccc1NC(=O)CSc1nnc(-c2ccncc2)n1CC1CCCO1 (centres undefined)	-1	-3	37*	0	-15	-5
Cc1ccc(S(=O)(=O)n2ccnc2)cc1C	0	-9	-4	0	8	1
O=C(Nc1cccc(C(F)(F)F)c1)N1CCC(c2nc(-c3ccc(F)cc3)no2)CC1	0	58*	-1	-1	25	3
Cc1ccc(Cn2c(Sc3nnc(C)s3)nc3c2c(=O)[nH]c(=O)n3C)cc1	0	1	-1	-1	-4	41*
CCN(CC)c1ccc2c(c1)OC(N)=C(C#N)C2c1cccnc1 (centres undefined)	-1	-42	-3	-2	32	77*
Cc1cc(NC(=O)CSc2nc(-c3cccs3)cc(C(F)(F)F)n2)no1	0	4	-2	0	21	59*
CCc1ccc(-n2c(SCC(=O)Nc3cc(C)[nH]n3)nc3[nH]ncc3c2=O)cc1	0	-16	-2	0	-1	-7
O=C(CCN1CCN(c2ccccn2)CC1)Nc1ccc(F)cc1	0	-36	29*	0	18	-8
CN(C(=O)OCc1ccccc1)C(CC(N)=O)C(=O)O (centres undefined)	0	-2	-1	-1	-14	4
Cc1c[nH]c2cccc(OCC(O)CNC(C)(C)C)c12 (centres undefined)	2	-12	-3	0	82*	1
Oc1ccc2ccccc2c1CN1CCN(c2ccccc2F)CC1	14*	7	3	0	1	-11
N#Cc1c(N)nc(SCC(=O)NCCc2ccccc2)c(C#N)c1-c1cccs1	2	-9	12	-4	.	13
COc1ccc(-c2nc(C#N)c(N3CCN(c4cccc(Cl)c4)CC3)o2)cc1OC	0	-7	-2	0	3	6
Cn1nnc2cc(C(=O)N3CCCCCC3)ccc21	0	.	-2	.	4	-10
COc1ccc(NC(=O)Cn2cccc2)cc1Cl	-1	0	141*	0	3	6
O=C(NCc1ccc2c(c1)OCO2)c1nn2cccnc2c1Cl	0	-13	0	0	-13	-3
SMILES	HTR1E agonist	S1P1 ag-PAM	HTR1A agonist	S1P3 agonist	5-HT1A blocker	5HT1E antag
CC(C)C(c1nnnn1Cc1cccs1)N1CCN(C2CCCC2)CC1 (centres undefined)	1	2	31*	0	17	-2
COC(=O)c1cc(CC(=O)c2ccc(O)cc2O)c(C)o1	0	12	284*	0	5	6
CCN(CC)C(=O)C1CCN(S(=O)(=O)c2ccc3oc4ccccc4c3c2)CC1	1	84*	0	-2	8	6
O=C1N(CN2CCN(c3cccc(Cl)c3)CC2)c2ccccc2C12OCCCO2	24*	19	2	2	10	7
c1ccc(OCCCn2nnc(-c3ccc(N4CCOCC4)cc3)n2)cc1	-1	-4	2	0	-6	-6
c1ccc(N2CCN(c3ncnc4c3oc3ccccc34)CC2)cc1	1	61*	-1	-1	-9	7
O=C(c1ccco1)N(CCCN1CCOCC1)c1nc(-c2ccc(Cl)cc2)cs1	-1	11	-3	-2	48*	12
CN1CCN(CC(=O)N2c3ccccc3C(=O)Nc3cccnc32)CC1	-1	7	0	0	.	5
N#Cc1c(-c2ccco2)cc(-c2cccnc2)nc1N	0	-74	0	1	0	38*
O=S(=O)(NCc1cn2ccsc2n1)c1cccs1	0	-36	-5	0	2	0
Cc1nnc(Sc2nc(Sc3nnc(C)s3)nc(N3CCN(C)CC3)n2)s1	-1	-72	4	-2	78*	68*
COC(=O)c1ccc(C(=O)OC)c(NC(=O)c2cnc3n(c2=O)CCS3)c1	0	-4	2	0	-4	0
Cc1nc2ccccn2c1/C(O)=C1\C(=O)C(=O)N(CCN2CCOCC2)C1c1cccnc1 (centres undefined)	-1	2	-2	-1	-13	0
COc1cc2c(cc1OC)C(C(=O)NCc1ccco1)C(c1cccs1)N(C)C2=O (centres undefined)	0	-6	-2	0	10	5
Cc1cc(NC(=O)CSc2nc3ccccc3c(=O)n2C2CCCC2)no1	1	.	0	0	58*	65*
Cn1c(SCC(=O)c2ccccc2)nc2cccnc21	-2	-11	-3	-1	-6	-8
COc1cc(-c2nnc3sc(-c4cccs4)nn23)cc(OC)c1OC	0	-3	5	1	-20	38*
Cc1cc(C(=O)CSc2nnc(C3COc4ccccc4O3)n2C)c(C)n1-c1ccc(F)cc1 (centres undefined)	0	29	-3	4	28	30*
O=C(CN1CCN(c2ccccn2)CC1)Nc1ccc2ccccc2c1	0	6	0	0	5	-6
CCC(C)(C(=O)NC1CCCC1)N(Cc1ccco1)C(=O)c1ccccn1 (centres undefined)	0	-1	-1	-1	32	2
COC(=O)c1ccc(N2C(=O)CC(N(C)CCc3ccc(OC)c(OC)c3)C2=O)cc1 (centres undefined)	0	-29	-2	0	-5	-6
O=S(=O)(c1ccc(S(=O)(=O)N(Cc2ccco2)Cc2ccccc2Cl)cc1)N1CCCC1	0	6	0	1	9	3

Screening data as filed in PubChem BioAssay.
